Measured values reported in ChEMBL document CHEMBL4014269, “Antibacterial and Hypoglycemic Diterpenoids from Salvia chamaedryoides” (J Nat Prod, 2017).
≈ marks a conversion by molar mass, not a printed value. Calls of active or inactive are those of the source. The rule behind the calls is not given here.

Tests used:
[1] = target: alpha-glucosidase (Saccharomyces cerevisiae); test: Inhibition of alpha-glucosidase (Saccharomyces cerevisiae) using 4-nitrophenyl alpha-D-glucopyranoside as substrate after 10 mins
[2] = target: Alpha-amylase (Sus scrofa); test: Inhibition of alpha-amylase (hog pancreas) using starch as substrate preincubated for 10 mins followed by substrate addition measured after 10 mins by dinitrosalicylic acid color reagent based assay
[3] = tested on: Escherichia coli; test: Antibacterial activity against Escherichia coli isolate MB 123 after 24 hrs by microdilution assay; type: functional
Outline: (§1)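 Clinical isolates from various clinical specimens, identified by standard procedures and kept in a hospital microbiology laboratory collection. The MIC was read by broth microdilution, following a method described in earlier work.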

[4] = tested on: Enterococcus faecium; test: Antibacterial activity against vancomycin-resistant Enterococcus faecium isolate MB 23 after 24 hrs by microdilution assay; type: functional; conditions: isolate MB 23, 24 h
Outline: as §1

[5] = tested on: Staphylococcus epidermidis; test: Antibacterial activity against methicillin-resistant Staphylococcus epidermidis isolate MB 26 after 24 hrs by microdilution assay; type: functional; conditions: isolate MB 26, 24 h
Outline: as §1

[6] = tested on: Staphylococcus aureus; test: Antibacterial activity against methicillin-sensitive Staphylococcus aureus isolate MB 21 after 24 hrs by microdilution assay; type: functional; conditions: isolate MB 21, 24 h
Outline: (§2)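 Clinical isolates from a hospital microbiology collection, identified by standard procedures; MICs by broth microdilution.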

[7] = tested on: Staphylococcus aureus; test: Antibacterial activity against methicillin-resistant Staphylococcus aureus isolate MB 18 after 24 hrs by microdilution assay; type: functional; conditions: isolate MB 18, 24 h
Outline: as §1

[8] = tested on: Proteus mirabilis; test: Antibacterial activity against Proteus mirabilis isolate MB 14 after 24 hrs by microdilution assay; type: functional
Outline: as §1

[9] = tested on: Nakaseomyces glabratus; test: Antifungal activity against Candida glabrata isolate MB 8 after 48 hrs by microdilution assay; type: functional
Outline: as §1

[10] = tested on: Staphylococcus aureus; test: Antibacterial activity against methicillin-resistant Staphylococcus aureus isolate MB 10 after 24 hrs by microdilution assay; type: functional; conditions: isolate MB 10, 24 h
Outline: as §1

[11] = tested on: Enterococcus faecium; test: Antibacterial activity against vancomycin-resistant Enterococcus faecium isolate MB 2 after 24 hrs by microdilution assay; type: functional; conditions: isolate MB 2, 24 h
Outline: as §1

[12] = tested on: Candida albicans; test: Antifungal activity against Candida albicans isolate MB 31 after 48 hrs by microdilution assay; type: functional
Outline: as §1

[13] = tested on: Moraxella catarrhalis; test: Antibacterial activity against Moraxella catarrhalis isolate MB 15 after 24 hrs by microdilution assay; type: functional
Outline: as §1

[14] = tested on: Staphylococcus epidermidis; test: Antibacterial activity against methicillin-resistant Staphylococcus epidermidis isolate MB 20 after 24 hrs by microdilution assay; type: functional; conditions: isolate MB 20, 24 h
Outline: as §1

[15] = tested on: Enterococcus faecium; test: Antibacterial activity against Enterococcus faecium isolate MB 55 after 24 hrs by microdilution assay; type: functional; conditions: isolate MB 55, 24 h
Outline: as §1

[16] = tested on: Enterococcus faecalis; test: Antibacterial activity against vancomycin-resistant Enterococcus faecalis isolate MB 1 after 24 hrs by microdilution assay; type: functional; conditions: isolate MB 1, 24 h
Outline: as §1

[17] = tested on: Enterococcus faecalis; test: Antibacterial activity against vancomycin-resistant Enterococcus faecalis isolate MB 49 after 24 hrs by microdilution assay; type: functional; conditions: isolate MB 49, 24 h
Outline: as §1

[18] = tested on: Enterococcus faecalis; test: Antibacterial activity against vancomycin-resistant Enterococcus faecalis isolate MB 51 after 24 hrs by microdilution assay; type: functional; conditions: isolate MB 51, 24 h
Outline: as §1

[19] = tested on: Staphylococcus aureus; test: Antibacterial activity against methicillin-resistant Staphylococcus aureus isolate MB 9 after 24 hrs by microdilution assay; type: functional; conditions: isolate MB 9, 24 h
Outline: as §1

[20] = tested on: Staphylococcus epidermidis; test: Antibacterial activity against methicillin-sensitive Staphylococcus epidermidis isolate MB 65 after 24 hrs by microdilution assay; type: functional; conditions: isolate MB 65, 24 h
Outline: as §2

[21] = tested on: Klebsiella pneumoniae; test: Antibacterial activity against Klebsiella pneumoniae isolate MB 11 after 24 hrs by microdilution assay; type: functional
Outline: as §1

[22] = tested on: Enterococcus faecium; test: Antibacterial activity against vancomycin-resistant Enterococcus faecium isolate MB 50 after 24 hrs by microdilution assay; type: functional; conditions: isolate MB 50, 24 h
Outline: as §1

[23] = tested on: Enterococcus faecalis; test: Antibacterial activity against Enterococcus faecalis isolate MB 3 after 24 hrs by microdilution assay; type: functional; conditions: isolate MB 3, 24 h
Outline: as §2

[24] = tested on: Staphylococcus epidermidis; test: Antibacterial activity against methicillin-resistant Staphylococcus epidermidis isolate MB 64 after 24 hrs by microdilution assay; type: functional; conditions: isolate MB 64, 24 h
Outline: as §1

Row | SMILES | Activity [3] | MIC [4] | MIC [5] [mg/L] | MIC [6] [mg/L] | MIC [7] [mg/L] | Activity [8] | Activity [9] | MIC [10] [mg/L] | MIC [11] [µM] | Activity [12] | Activity [13] | MIC [14] [mg/L] | MIC [15] | MIC [16] | MIC [17] | MIC [18] | MIC [19] [mg/L] | MIC [20] [mg/L] | Activity [21] | MIC [22] | other results
1 | C[C@]12C[C@H](c3ccoc3)OC(=O)[C@@]1(O)[C@@H](O)C[C@@]13COC(=O)C1=CC[C@@H](O)[C@@H]32 | – | – | – | – | – | – | – | – | – | – | – | – | – | – | – | – | – | – | – | – | IC50 [1]: 113.2 mg/L (≈ 290 µM); IC50 [2]: 238.1 mg/L (≈ 610 µM)
2 | C[C@]12C[C@H](c3ccoc3)OC(=O)[C@@H]1[C@H](O)C[C@@]13COC(=O)C1=CC=C[C@H]32 | – | – | – | – | – | – | – | – | – | – | – | – | – | – | – | – | – | – | – | – | IC50 [2]: 53.5 mg/L (≈ 150 µM)
3 | O=C1OCC=C1[C@H]1CCc2ccc3c(c2C1)[C@H](c1ccoc1)OC3=O | inactive | 381 µM | > 128 | > 128 | > 128 | inactive | inactive | > 128 | 381 (≈ 128 µg/mL) | inactive | inactive | > 128 | 381 µM | > 128 mg/L | > 128 mg/L | > 128 mg/L | > 128 | > 128 | inactive | 381 µM | MIC [23]: > 128 mg/L; MIC [24]: > 128 mg/L
4 | C[C@]12C[C@H](c3ccoc3)OC(=O)[C@@]1(O)[C@H](O)C[C@@]13COC(=O)C1=CCC[C@@H]32 | inactive | 342 µM | > 128 | > 128 | > 128 | inactive | inactive | > 128 | 342 (≈ 128 µg/mL) | inactive | inactive | > 128 | 342 µM | > 128 mg/L | > 128 mg/L | > 128 mg/L | > 128 | > 128 | inactive | > 128 mg/L | MIC [23]: > 128 mg/L; MIC [24]: > 128 mg/L
5 | CC(=O)O[C@H](C[C@@]1(C)[C@H](C)[C@H](O[C@@H]2O[C@H](CO)[C@@H](O)C(=O)[C@H]2O)C[C@@]23COC(=O)C2=CCC[C@@H]31)c1ccoc1 | inactive | > 128 mg/L | > 128 | > 128 | > 128 | inactive | inactive | > 128 | 234 (≈ 128 µg/mL) | inactive | inactive | > 128 | > 128 mg/L | 234 µM | 234 µM | 117 µM | > 128 | > 128 | inactive | 234 µM | MIC [23]: 117 µM; MIC [24]: > 128 mg/L
6 | C[C@]12C[C@H](c3ccoc3)OC(=O)[C@@H]1[C@H](O)C[C@]13COC(=O)C1=CC=C[C@@H]32 | inactive | > 128 mg/L | > 128 | > 128 | > 128 | inactive | inactive | > 128 | 359 (≈ 128 µg/mL) | inactive | inactive | > 128 | > 128 mg/L | > 128 mg/L | > 128 mg/L | > 128 mg/L | > 128 | > 128 | inactive | 359 µM | MIC [23]: > 128 mg/L; MIC [24]: > 128 mg/L
7 | C[C@]12C[C@H](c3ccoc3)OC(=O)[C@]1(O)[C@H](O)C[C@@]13COC(=O)C1=CCC[C@@H]32 | inactive | 342 µM | > 128 | > 128 | > 128 | inactive | inactive | > 128 | 171 (≈ 64.1 µg/mL) | inactive | inactive | > 128 | 342 µM | 171 µM | 171 µM | 85.5 µM | > 128 | > 128 | inactive | 171 µM | MIC [23]: 342 µM; MIC [24]: > 128 mg/L
8 | C[C@@]12/C=C/C=C\C3=C(COC3=O)C[C@@H](O)[C@H]1C(=O)O[C@@H](c1ccoc1)C2 | inactive | 180 µM | > 128 | > 128 | > 128 | inactive | inactive | > 128 | 89.9 (≈ 32 µg/mL) | inactive | inactive | > 128 | 89.9 µM | 180 µM | 180 µM | 89.9 µM | > 128 | > 128 | inactive | 180 µM | MIC [23]: 89.9 µM; MIC [24]: > 128 mg/L
9 | CC(C)c1cc2c(c(O)c1O)[C@@]13CCCC(C)(C)[C@@H]1[C@H](OC3=O)C2=O | inactive | 93 µM | > 128 | > 128 | > 128 | inactive | inactive | > 128 | 186 (≈ 64.1 µg/mL) | inactive | inactive | > 128 | 186 µM | 186 µM | 186 µM | 93 µM | > 128 | > 128 | inactive | 93 µM | MIC [23]: 93 µM; MIC [24]: > 128 mg/L
